From ChEMBL document CHEMBL4152257, “Discovery of novel β-carboline/acylhydrazone hybrids as potent antitumor agents and overcome drug resistance” (Eur J Med Chem, 2018) come the findings set out here.

SMILES strings stand for the structures. Calls of active or inactive are those of the source. The rule behind the calls is not given here.

As usually defined, the inhibition is how much of the control response was suppressed. High values mean a strong effect, low ones a weak effect.

What all share (type): functional
For experiment [1], the system named is MCF7. The experiment in a line: Cell cycle arrest in human MCF7 cells assessed as accumulation at S phase at 30 uM after 18 hrs by propidium iodide staining based flow cytometry (reference value: 44.80%).
Experiment [2] has as its system MCF7. The experiment in a line: Induction of apoptosis in human MCF7 cells assessed as necrotic cells at 30 uM after 48 hrs by annexin V-FITC/PI dual staining based flow cytometry (reference value: 0.16%).
Experiment [3] has as its system MCF7. Kind of experiment: Cell cycle arrest in human MCF7 cells assessed as accumulation at sub-G1 phase after 18 hrs by propidium iodide staining based flow cytometry.
Experiment [4] has as its system MCF7. Kind of experiment: Cell cycle arrest in human MCF7 cells assessed as accumulation at G0/G1 phase at 30 uM after 18 hrs by propidium iodide staining based flow cytometry (reference value: 45.22%). Background: Flow cytometry measures light scatter and fluorescence of single cells or particles in a stream.
Experiment [5] concerns MCF7. The experiment in a line: Antiproliferative activity against human MCF7 cells at 1 uM after 48 to 72 hrs by MTT assay relative to control. Summed up: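 Single-concentration screen in the MTT proliferation assay: log-phase cells seeded and allowed to adhere, exposed to compound at 1 µM for 48 h or 72 h, MTT added for 2-3 h, formazan dissolved in DMSO; percent inhibition versus control.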
A general note: Tetrazolium assays rely on reduction of a dye to a coloured formazan, in cell work by metabolically active cells.

Consider `N#Cc1ccc(COc2cccc(/C=N/NC(=O)c3cc4c(cn3)[nH]c3ccccc34)c2)cc1`, for which the Activity was determined as 55.32% in the experiment with MCF7 [1], 0.93% in the experiment on MCF7 [2] and 38.62% in the experiment with MCF7 [4]. Also, the result in the experiment on MCF7 [3] was Active. Besides, the inhibition at 1 µM in the experiment on MCF7 [5] turned out to be 59.6%.
